Assays:
[1] = tested on: Plasmodium berghei; test: Antimalarial activity against Plasmodium berghei ANKA infected in NMRI mouse assessed as reduction of parasitemia at 10 mg/kg, po qd administered 3 days by flow cytometric analysis; type: functional; design: scale not given: the % may be the effect or the level left
[2] = tested on: Mus musculus; test: Toxicity in Swiss Webster mouse at 5 to 10 mg/kg, ip qd administered on day 2 to 5; type: organism-based; design: dose 5-10 mg/kg, route intraperitoneal; settings: in vivo
[3] = tested on: Liver; test: Metabolic stability in human liver S9 fraction at 10 uM after 4 hrs by LC-MS analysis; type: ADME, subcellular; settings: s9, 4 h
In short: (§1)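 Initial incubations with the human liver S9 or microsomal fraction lasted 4 h.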

[4] = Metabolic stability in human liver microsomes assessed as compound remaining at 10 uM after 24 hrs by LC-MS analysis in presence of UDPGA; type: ADME, Microsome; settings: read-out: Stability
In short: (§2)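 Compound incubated with human liver S9 or microsomal fractions for 24 h, extended from 4 h, with NADPH and with or without UDPGA. Loss of parent compound followed over time, sampled at 6 and 24 h. In vitro t1/2 and CLint calculated from the loss.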

[5] = tested on: Plasmodium yoelii; test: Antimalarial activity against Plasmodium yoelii infected in Swiss Webster mouse assessed as decrease in parasite load at 10 mg/kg, ip qd administered on day 2 to 5 by Hoechst 33342 staining-based FACS analysis relative to control; type: functional; design: scale not given: the % may be the effect or the level left; settings: route intraperitoneal
In short: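 Mice infected with Plasmodium yoelii, dosed once daily at 5 or 10 mg/kg. Vehicle-only injected mice served as controls. Parasitemia was measured by FACS, including 24 h after the first dose, after the second dose, and at the end of the four-day trial.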

[6] = AUC in BALB/c mouse at 23 mg/kg, ip after 1 to 24 hrs by LC-MS/MS analysis; type: ADME, organism-based; design: dose 23 mg/kg, route intraperitoneal; settings: plasma
In short: (§3)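 Healthy mice given one 23 mg/kg dose, IV or IP. Plasma concentrations plotted as mean ± SD, n=3. Kinetics fitted as a first-order elimination process.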

[7] = Metabolic stability in human Liver S9 fraction assessed as formation of metabolite M5 at 10 uM by LC-MS analysis in presence of UDPGA; type: ADME, subcellular; settings: s9, 10 µM
In short: (§4)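 Reaction products from S9 or microsomal incubations with NADPH analysed by LC-MS. Runs without UDPGA were checked for hydroxylated (m/z 677) and doubly hydroxylated (m/z 693) species. Runs with UDPGA were checked for a glucuronide (m/z 837).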

[8] = Elimination rate constant in BALB/c mouse at 23 mg/kg, iv after 1 to 24 hrs by LC-MS/MS analysis; type: ADME, organism-based; design: dose 23 mg/kg, route intravenous; settings: in vivo; in short: as §3
[9] = Half life in human liver S9 fraction at 10 uM after 24 hrs by LC-MS analysis in presence of UDPGA; type: ADME, subcellular; settings: s9, 24 h; in short: as §2
[10] = tested on: Mus musculus; test: Drug absorption rate constant in BALB/c mouse at 23 mg/kg, ip after 1 to 24 hrs by LC-MS/MS analysis; type: ADME, organism-based; design: dose 23 mg/kg, route intraperitoneal; settings: in vivo; in short: as §3
[11] = Cmax in BALB/c mouse at 23 mg/kg, ip after 1 to 24 hrs by LC-MS/MS analysis; type: ADME, organism-based; design: dose 23 mg/kg, route intraperitoneal; settings: in vivo; in short: as §3
[12] = tested on: Liver microsomes; test: Half life in human liver microsomes at 10 uM after 24 hrs by LC-MS analysis in absence of UDPGA; type: ADME, Microsome; in short: as §2
[13] = tested on: Liver microsomes; test: Metabolic stability in human liver microsomes assessed as formation of metabolite M2 at 10 uM by LC-MS analysis in presence of NADPH and absence of UDPGA; type: ADME, Microsome; in short: as §4
[14] = Plasma clearance in BALB/c mouse at 23 mg/kg, iv after 1 to 24 hrs by LC-MS/MS analysis; type: ADME, organism-based; design: dose 23 mg/kg, route intravenous; in short: as §3
[15] = tested on: Liver microsomes; test: Half life in human liver microsomes at 10 uM after 24 hrs by LC-MS analysis in presence of UDPGA; type: ADME, Microsome; in short: as §2
[16] = tested on: Plasmodium falciparum; test: Antiplasmodial activity against chloroquine-resistant Plasmodium falciparum Dd2 infected in erythrocytes assessed as parasite growth inhibition after 72 hrs by SYBR green I staining-based fluorescence assay; type: functional, organism-based; settings: Dd2, 72 h
[17] = tested on: Liver microsomes; test: Metabolic stability in human liver microsomes assessed as formation of metabolite M1 at 10 uM by LC-MS analysis in presence of NADPH and absence of UDPGA; type: ADME, Microsome; in short: as §4
[18] = Metabolic stability in human liver S9 fraction assessed as formation of metabolite M4 at 10 uM by LC-MS analysis in presence of NADPH and absence of UDPGA; type: ADME, subcellular; settings: s9, 10 µM; in short: as §4
[19] = Half life in BALB/c mouse at 23 mg/kg, iv after 1 to 24 hrs by LC-MS/MS analysis; type: ADME, organism-based; design: dose 23 mg/kg, route intravenous; settings: in vivo; in short: as §3
[20] = Drug metabolism in human liver S9 fraction at 10 uM after 24 hrs by LC-MS analysis in presence of UDPGA; type: ADME, subcellular; settings: s9, 24 h; in short: as §2
[21] = tested on: Liver microsomes; test: Metabolic stability in human liver microsomes assessed as formation of metabolite M4 at 10 uM by LC-MS analysis in presence of NADPH and absence of UDPGA; type: ADME, Microsome; in short: as §4
[22] = Apparent volume of distribution in BALB/c mouse at 23 mg/kg, iv after 1 to 24 hrs by LC-MS/MS analysis; type: ADME, organism-based; design: dose 23 mg/kg, route intravenous; settings: in vivo, read-out: Vd(app); in short: as §3
[23] = Drug metabolism in human liver microsomes at 10 uM after 24 hrs by LC-MS analysis in absence of UDPGA; type: ADME, Microsome; settings: read-out: Drug metabolism; in short: as §2
[24] = Tmax in BALB/c mouse at 23 mg/kg, ip after 1 to 24 hrs by LC-MS/MS analysis; type: ADME, organism-based; design: dose 23 mg/kg, route intraperitoneal; settings: in vivo; in short: as §3
[25] = Drug degradation in mouse serum at 150 uM after 48 hrs by HPLC analysis; type: ADME, cell-free; settings: read-out: Drug degradation
In short: (§5)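 Compound incubated in mouse serum at 37 °C. Remaining compound measured at 24 h and 48 h.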

[26] = Metabolic stability in human liver S9 fraction assessed as formation of metabolite M3 at 10 uM by LC-MS analysis in presence of NADPH and absence of UDPGA; type: ADME, subcellular; settings: s9, 10 µM; in short: as §4
[27] = tested on: Liver; test: Half life in human liver S9 fraction at 10 uM after 24 hrs by LC-MS analysis; type: ADME, subcellular; settings: s9, 24 h; in short: as §2
[28] = Metabolic stability in human liver cytosolic subcellular fraction at 10 uM after 4 hrs by LC-MS analysis; type: ADME; settings: cytosol
[29] = AUC in BALB/c mouse at 23 mg/kg, iv after 1 to 24 hrs by LC-MS/MS analysis; type: ADME, organism-based; design: dose 23 mg/kg, route intravenous; settings: plasma; in short: as §3
[30] = Metabolic stability in human liver S9 fraction assessed as formation of metabolite M1 at 10 uM by LC-MS analysis in presence of NADPH and absence of UDPGA; type: ADME, subcellular; settings: s9, 10 µM; in short: as §4
[31] = Metabolic stability in human liver S9 fraction assessed as formation of metabolite M2 at 10 uM by LC-MS analysis in presence of NADPH and absence of UDPGA; type: ADME, subcellular; settings: s9, 10 µM; in short: as §4
[32] = tested on: Liver microsomes; test: Metabolic stability in human liver microsomes assessed as formation of metabolite M5 at 10 uM by LC-MS analysis in presence of UDPGA; type: ADME, Microsome; in short: as §4
[33] = tested on: Serum; test: Metabolic stability in mouse serum at 150 uM after 24 hrs by HPLC analysis; type: ADME, cell-free; in short: as §5
[34] = Drug metabolism in human liver S9 fraction at 10 uM after 24 hrs by LC-MS analysis; type: ADME, subcellular; settings: read-out: Drug metabolism; in short: as §2
[35] = tested on: Liver microsomes; test: Intrinsic clearance in human liver microsomes at 10 uM after 24 hrs by LC-MS analysis in absence of UDPGA; type: ADME, Microsome; in short: as §2
[36] = tested on: Liver microsomes; test: Metabolic stability in human liver microsomes at 10 uM after 4 hrs by LC-MS analysis; type: ADME, Microsome; in short: as §1
[37] = Initial plasma concentration in BALB/c mouse at 23 mg/kg, iv after 1 to 24 hrs by LC-MS/MS analysis; type: ADME, organism-based; design: dose 23 mg/kg, route intravenous; in short: as §3
[38] = Metabolic stability in human liver S9 fraction at 10 uM after 24 hrs by LC-MS analysis in absence of S9 enzyme and NADPH; type: ADME, subcellular; settings: s9, 24 h
In short: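 Control incubations for the S9 metabolism assay run over 24 h, lacking either the enzyme or NADPH.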

[39] = tested on: Plasmodium falciparum; test: Antiplasmodial activity against chloroquine-sensitive Plasmodium falciparum 3D7 infected in erythrocytes assessed as parasite growth inhibition after 72 hrs by SYBR green I staining-based fluorescence assay; type: functional, organism-based; settings: 3D7, 72 h
[40] = tested on: Liver microsomes; test: Metabolic stability in human liver microsomes assessed as formation of metabolite M3 at 10 uM by LC-MS analysis in presence of NADPH and absence of UDPGA; type: ADME, Microsome; in short: as §4
[41] = Apparent clearance in Swiss mouse at 50 mg/kg, ip after 1 to 24 hrs by LC-MS/MS analysis; type: ADME, organism-based; design: dose 50 mg/kg, route intraperitoneal; settings: in vivo, read-out: CL(app)
[42] = tested on: Plasmodium falciparum; test: Antiplasmodial activity against chloroquine-sensitive Plasmodium falciparum MRC-02 assessed as suppression of parasitemia at 50 mg/kg, po by in vivo model study; type: functional
[43] = tested on: Plasmodium falciparum; test: Antiplasmodial activity against ring stage of chloroquine-sensitive Plasmodium falciparum MRC-02 infected in human erythrocytes assessed as parasite growth inhibition after 24 hrs by Giemsa staining method; type: functional, organism-based; settings: MRC-02, 24 h

Structure (SMILES): C[C@H]1Cc2c([nH]c3cc(Cl)c(F)cc23)[C@@]2(N1)C(=O)Nc1ccc(Cl)cc12 [CIPARGAMIN]
- Activity [1]: 99%

Structure (SMILES): CC1=C2Cc3cc(ccc3O)C(=O)O[C@H](C(C)(C)Br)CC[C@](C)(O)[C@H](Br)CC[C@]2(C)[C@@H](Br)CC1
- Activity [2]: Non-toxic
- Stability [3]: Stable
- remaining at 24 h, 10 µM [4]: 15.3%
- Activity [5]: 47%
- AUC [6]: 20000 ng·h/mL
- Stability [7]: Unstable
- k el [8]: 0.000258 s⁻¹
- t1/2 [9]: 9.5 h
- ka [10]: 0.24 h⁻¹
- Cmax [11]: 5800 ng/mL
- t1/2 [12]: 14 h
- Stability [13]: Unstable
- clearance [14]: 16 mL/min/kg
- t1/2 [15]: 6.6 h
- IC50 [16]: 377 nM
- Stability [17]: Unstable
- Stability [18]: Unstable
- half-life [19]: 0.75 h
- Drug metabolism [20]: 21%
- Stability [21]: Unstable
- Vd [22]: 0.95 L/kg
- metabolised at 24 h, 10 µM [23]: 61%
- Tmax [24]: 1.5 h
- metabolised at 48 h, 150 µM [25]: 27%
- Stability [26]: Unstable
- t1/2 [27]: 20 h
- Stability [28]: Stable
- AUC [29]: 26000 ng·h/mL
- Stability [30]: Unstable
- Stability [31]: Unstable
- Stability [32]: Unstable
- Stability [33]: Stable
- metabolised at 24 h, 10 µM [34]: 55%
- CLint [35]: 0.72 mL/min/kg
- Stability [36]: Stable
- C0 [37]: 24000 ng/mL
- Stability [38]: Stable
- IC50 [39]: 499 nM
- Stability [40]: Unstable

Structure (SMILES): CC(=O)Oc1ccc2cc1CC1=C(C)CC[C@H](Br)[C@@]1(C)CC[C@@H](Br)[C@@](C)(O)CC[C@@H](C(C)(C)Br)OC2=O
- IC50 [39]: 241 nM

Structure (SMILES): CCN(CC)CCCC(C)Nc1ccnc2cc(Cl)ccc12 (centres undefined) [CHLOROQUINE]
- CL/F [41]: 17 mL/min/kg

Structure (SMILES): CC(=O)OC[C@@H]1CC[C@]2(C)C(C)=CC(=O)C[C@H]2[C@]1(C)CCC1=CCOC1=O
- Activity [42]: 45%
- IC50 [43]: 8800 nM
